# Data as given in PMC4550085 (Chemical communications (Cambridge, England), 2015).
# Tests used:
# [1] = pH titration of fluorescence intensity of the dyes and CPP-dye adducts; type: physicochemical
# [2] = cited from earlier work
# [3] = system: HeLa cells; assay: FACS analysis of total cellular uptake of Rho-labelled CPPs; type: cell-based; settings: for Total cellular uptake (MFI^Rho, %): relative to Tat (100%), 5 µM Rho-labelled peptide, 2 h
# Method in brief: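 Total uptake: HeLa cells were treated for 2 h with 5 µM rhodamine-labelled peptide and analysed by FACS with excitation at 561 nm. MFI was background-subtracted. Values are relative to the Tat conjugate (100%) and are mean ± SD of three independent experiments.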
# [4] = system: HeLa cells; assay: FACS analysis of cytosolic delivery of NF-labelled CPPs; type: cell-based; settings: 2 h; for cytosolic delivery efficiency relative to Tat: 5 µM NF-labelled peptides; for Cytosolic delivery (MFI^NF, %): relative to Tat (100%), 5 µM NF-labelled peptide
# Method in brief: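 HeLa cells were exposed for 2 h to 5 µM naphthofluorescein-labelled peptide and analysed by FACS with excitation at 633 nm. Background fluorescence was subtracted from the mean fluorescence intensity (MFI). Values are relative to the Tat conjugate (100%) and are mean ± SD of three independent experiments.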
# [5] = system: HeLa cells; assay: Live-cell confocal microscopy of labelled CPPs; type: cell-based; settings: 5 µM for 2 h
# [6] = system: HeLa cells; assay: Endosomal escape efficiency calculated from NF and Rho MFI; type: cell-based; settings: for Endosomal escape efficiency (γ, %): relative to Tat (100%), calculated from MFI^NF/MFI^Rho; for endosomal escape efficiency relative to Tat: γ=(MFI NF/MFI Rho)/(MFI Tat NF/MFI Tat Rho), HeLa cells, 5 µM
# [7] = previously shown; cited from earlier work
# [8] = system: HeLa cells; assay: MTT cytotoxicity assay; type: cell-based; settings: up to 25 µM concentration
Substance,"change in fluorescence intensity with pH ([1]; pH range of 5–10, Ex/Em 545/590 nm)","cytosolic delivery efficiency relative to Tat, pCAP-based assay [2]","Total cellular uptake (MFI^Rho, %) [3]",cytosolic delivery efficiency relative to Tat [4],"Cytosolic delivery (MFI^NF, %) [4]",intracellular fluorescence pattern [5],"Endosomal escape efficiency (γ, %) [6]",endosomal escape efficiency relative to Tat [6],total cellular uptake relative to Tat ([3]; 5 µM Rho-labelled peptides),cytosolic delivery efficiency relative to Tat and R9 [7],"pH profile of CPP-dye adduct compared with the unmodified dye ([1]; dye attached to the glutamine side chain of cFΦR4, pH titration)","cytotoxicity, MTT assay [8]"
rhodamine,no significant change in fluorescence intensity,–,–,–,–,–,–,–,–,–,–,–
nonaarginine [R9],–,3 fold,114%,~ 2 fold,197%,diffuse fluorescence in both cytoplasmic and nuclear regions,173%,1.7 fold,–,–,–,–
cyclo(FΦRRRRQ) (head to tail) [cFΦR4],–,12 fold,–,~ 10 fold,1006%,–,433%,4.3 fold,2.3 fold,4–12 fold,essentially identical pH profiles,Neither peptide showed any significant toxicity
YGRKKRRQRRR [Tat],–,–,100%,–,100%,diffuse fluorescence in both cytoplasmic and nuclear regions,100%,–,–,–,–,–
